In ChEMBL document CHEMBL4190271, “Semisynthesis and Kappa-Opioid Receptor Activity of Derivatives of Columbin, a Furanolactone Diterpene” (J Nat Prod, 2017):

Columns and labels:
Format in all cases: functional, cell-based
[1] = target: T1, Kappa-type opioid receptor (Homo sapiens, UniProt P41145); assay: Agonist activity at human kappa-type opioid receptor expressed in CHO-K1 cells assessed as inhibition of forskolin-induced cAMP accumulation after 30 mins by luminescence-based assay
Outline: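 CHO-K1 cells stably expressing human κ-opioid receptor, tested in a HitHunter cAMP assay for inhibition of forskolin-induced cAMP accumulation, run per the manufacturer's directions. Compounds were tested up to 50 μM. Emax is expressed relative to salvinorin A, set at 100%. EC50 and Emax are given as means ± SEM of at least 2 independent experiments, each run in triplicate.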

[2] = target: T1, Kappa-type opioid receptor; assay: Agonist activity at human kappa-type opioid receptor expressed in CHO-K1 cells assessed as inhibition of forskolin-induced cAMP accumulation up to 50 uM after 30 mins by luminescence-based assay
Outline: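 CHO-K1 cells stably expressing human κ-opioid receptor; HitHunter cAMP assay, run per the kit directions, measuring inhibition of forskolin-induced cAMP accumulation. Compounds tested up to 50 μM. Reference agonist sets E_max = 100%. EC₅₀ and E_max given as means ± standard error of the mean from n ≥ 2 independent experiments, each in triplicate.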

[3] = target: T1, Kappa-type opioid receptor; assay: Agonist activity at human kappa-type opioid receptor expressed in CHO-K1 cells assessed as inhibition of forskolin-induced cAMP accumulation after 30 mins by luminescence-based assay relative to columbin

T1 sequence (P41145 whole entry): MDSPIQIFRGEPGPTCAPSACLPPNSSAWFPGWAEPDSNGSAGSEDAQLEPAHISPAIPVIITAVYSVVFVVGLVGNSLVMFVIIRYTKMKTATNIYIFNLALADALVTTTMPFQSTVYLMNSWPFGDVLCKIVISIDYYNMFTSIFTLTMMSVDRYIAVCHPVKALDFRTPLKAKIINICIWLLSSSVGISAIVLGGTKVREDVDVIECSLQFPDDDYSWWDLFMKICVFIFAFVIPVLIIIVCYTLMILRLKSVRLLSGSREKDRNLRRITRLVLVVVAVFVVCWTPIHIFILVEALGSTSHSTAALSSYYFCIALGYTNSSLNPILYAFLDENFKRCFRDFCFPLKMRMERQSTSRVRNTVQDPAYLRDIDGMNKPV

Emax [2]	SMILES	EC50 [1]	Emax [1]	fold change (FC) [3]
0%	CC(=O)O[C@@H]1[C@H]2OC(=O)[C@@](O)([C@@H]1OC(C)=O)[C@]1(C)CC[C@H]3C(=O)O[C@@H](c4ccoc4)C[C@@]3(C)[C@H]21	> 50 µM	–	–
0%	C[C@@]12C[C@H](c3ccoc3Br)OC(=O)[C@@H]1CC[C@]1(C)[C@H]2[C@@H]2OC(=O)[C@@]1(O)[C@@H](Br)[C@@H]2Br	> 50 µM	–	–
–	C[C@@]12C[C@H](c3ccoc3)OC(=O)[C@@H]1CC[C@]1(C)[C@H]2[C@H]2CC[C@]1(O)C(=O)O2	2 µM	100%	> 25
–	C[C@@]12C[C@H](c3ccoc3)OC(=O)[C@@H]1CC[C@]1(C)[C@H]2[C@H]2C=C[C@]1(OC(=O)/C=C/c1ccccc1)C(=O)O2	6 µM	100%	> 8.3
0%	C[C@@]12C[C@H](c3ccoc3Br)OC(=O)[C@@H]1CC[C@]1(C)[C@H]2[C@H]2C=C[C@]1(O)C(=O)O2	> 50 µM	–	–
–	CC(=O)O[C@@]12C=C[C@@H](OC1=O)[C@H]1[C@]3(C)C[C@H](c4ccoc4)OC(=O)[C@@H]3CC[C@]12C	8 µM	100%	> 6.3
–	COCO[C@@]12C=C[C@@H](OC1=O)[C@H]1[C@]3(C)C[C@H](c4ccoc4)OC(=O)[C@@H]3CC[C@]12C	12 µM	100%	> 4.2
–	C[C@@]12C[C@H](c3ccoc3)OC(=O)[C@@H]1CC[C@]1(C)[C@H]2[C@@H]2OC(=O)[C@@]1(O)[C@H](O)[C@@H]2O	16 µM	100%	> 3.1

SMILES	Emax [2]	EC50 [1]	Emax [1]	fold change (FC) [3]
C[C@@]12C[C@H](c3ccoc3)OC(=O)[C@@H]1CC[C@]1(C)[C@H]2[C@H]2C=C[C@]1(O)C(=O)O2	0%	> 50 µM	–	–
